In the library only some 2.9% were active in any assay of this set; here they are far more common.
A3G deaminase: APOBEC3G DNA deaminase inhibitors, primary screen, biochemical, fluorescence, single-stranded DNA substrate, uHTS | AID 493012, 2011 | DNA dC->dU-editing enzyme APOBEC-3G (Homo sapiens), Q9HC16 | inhibition, % at 20 µM | recombinant A3G, ssDNA deamination FAM/TAMRA fluorescence | 330,000 tested, 0.28% active;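 active means inhibition of at least 40% at 20 µM, with no more than 30% in the related APOBEC3A deaminase screen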
A3A deaminase: APOBEC3A ssDNA deaminase inhibitors, primary screen, selectivity assay for APOBEC3G inhibitor project, biochemical, FAM/TAMRA oligo cleavage fluorescence | DNA dC->dU-editing enzyme APOBEC-3A (Homo sapiens), P31941 | recombinant A3A, FAM/TAMRA ssDNA deamination fluorescence | 330,000 tested, 0.41% active | inhibition, % at 20 µM;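 active means at least 40% inhibition at 20 µM here, with at most 30% in a related deaminase screen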
ABHD5-PLIN5 inh: ABHD5-PLIN5 interaction inhibitors, primary screen, cell lysate, split luciferase complementation, luminescence; Perilipin-5 (Homo sapiens) + 1-acylglycerol-3-phosphate O-acyltransferase ABHD5 (Homo …; Split G. princeps luciferase complementation, 4 h; inhibition, % at 4 µM; 360,000 tested, 0.78% active; AID 602281, 2012;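 active means inhibition above the mean inhibition across every tested compound plus 3 SD, cut at about 22% in these data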
Target sequence (Q00G26 whole entry, looked up): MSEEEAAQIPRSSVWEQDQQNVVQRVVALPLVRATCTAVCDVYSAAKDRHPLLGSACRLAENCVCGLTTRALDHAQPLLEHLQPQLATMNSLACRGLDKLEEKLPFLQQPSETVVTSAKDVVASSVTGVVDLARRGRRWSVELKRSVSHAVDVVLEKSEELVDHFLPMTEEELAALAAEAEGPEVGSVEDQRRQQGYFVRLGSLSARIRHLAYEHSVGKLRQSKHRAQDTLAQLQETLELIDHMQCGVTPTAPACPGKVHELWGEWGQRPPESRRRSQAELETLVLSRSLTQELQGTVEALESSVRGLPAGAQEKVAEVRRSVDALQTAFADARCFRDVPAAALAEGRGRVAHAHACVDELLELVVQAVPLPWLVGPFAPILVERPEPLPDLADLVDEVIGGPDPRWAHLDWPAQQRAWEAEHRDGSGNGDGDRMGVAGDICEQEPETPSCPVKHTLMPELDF
Target sequence (Q8WTS1 whole entry, looked up): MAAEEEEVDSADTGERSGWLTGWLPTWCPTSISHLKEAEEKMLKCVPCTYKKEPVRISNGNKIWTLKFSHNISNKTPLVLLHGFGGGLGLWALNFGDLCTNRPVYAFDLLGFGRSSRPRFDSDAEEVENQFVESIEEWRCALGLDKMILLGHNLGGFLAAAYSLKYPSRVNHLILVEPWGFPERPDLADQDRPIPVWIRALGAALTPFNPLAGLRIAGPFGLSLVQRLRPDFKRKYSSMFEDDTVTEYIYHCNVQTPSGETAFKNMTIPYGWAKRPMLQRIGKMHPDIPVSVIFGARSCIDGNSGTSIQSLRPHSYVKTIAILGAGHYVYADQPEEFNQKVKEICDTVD
PRMT1 inh: PRMT1 methyltransferase inhibitors, primary screen, biochemical, fluorescence polarization; AID 652257, 2013; 370,000 tested, 1.3% active; Protein arginine N-methyltransferase 1 (Homo sapiens), Q99873; inhibition, % at 2.79 µM; recombinant PRMT1, activity-based probe fluorescence polarization;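 active means inhibition above about 21% made by adding two undisclosed values, limit read from the data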
core dimer inh: inhibitors of HCV core protein dimerization, primary screen, biochemical, TR-FRET, high-throughput | AID 1899, 2009 | TR-FRET GST/Flag-core106 dimerization, 1536-well | 300,000 tested, 0.33% active | inhibition, % at 5 µM;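 active means inhibition above the mean of all tested compounds plus 3 SD, set per screening campaign, cut at about 45% in these data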
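Assay system – GST-tagged and Flag-tagged HCV core protein residues 1-106 · Quantity – core106 proteins, GST 13.5 nM and Flag 17 nM · Benchmarks – unlabelled core106 and no-GST-core106 wells · Read-out basis – percent inhibition of core106 dimerization signal · Detection – time-resolved FRET, ex 340 nm, em 617 and 671 nm · Schedule – 4 h at 22.5 °C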
NS3 helicase inh: inhibitors of HCV NS3 helicase, primary screen, biochemical, Cy5 molecular beacon fluorescence | Hepatitis C virus NS3 helicase | 290,000 tested, 0.56% active | AID 1800, 2009 | inhibition, % at 10.9 µM | NS3 helicase DNA unwinding;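 active means inhibition above the mean of all tested compounds plus 3 SD, set per campaign, cut at about 35% in these data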
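System: HCV NS3 helicase fragment; control set: DMSO and thioflavine S; technique: Cy5 fluorescence at 0 and 60 min, beacon hairpin quenching; reagent: beacon DNA duplex substrate plus ATP; replicates: singlicate; schedule: 1 h reaction at 25 °C, ATP-initiated; medium: MOPS buffer pH 6.5 with MgCl2, DTT, Tween20, BSA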
PRMT1 inh conf: PRMT1 methyltransferase inhibitors, confirmation, biochemical, fluorescence polarization, triplicate; shares compounds with PRMT1 inh; recombinant His-PRMT1, activity-based probe fluorescence polarization; inhibition, % at 2.79 µM; 3,300 tested, 42% active; AID 687036, 2013;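 active means mean inhibition across replicates above the hit cutoff derived for the earlier primary screen, cut at about 22% in these data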
Of the large screens only hits and unclear results are named; the others gave an inactive call (follow-up assays come after a bar, where shown).

COc1ccc(NC(=O)Nc2cc(C)nn2-c2ccccc2)cc1	none (no result: A3G deaminase, A3A deaminase, ABHD5-PLIN5 inh, core dimer inh, NS3 helicase inh)
CC(C)C[C@H]1COc2cccc(N3CCC[C@H]3CO)c2S(=O)(=O)N1	none (no result: A3G deaminase, A3A deaminase, core dimer inh, NS3 helicase inh)
COc1ccccc1NC(=O)CSc1nc2c(sc3ccccc32)c(=O)n1CCN(C)C	PRMT1 inh 70 | PRMT1 inh conf 72
Cc1ccc(-c2csc(N)n2)s1	PRMT1 inh 76.0 | PRMT1 inh conf 28.0
COc1ccc2sc(SCCCS(=O)(=O)O)[n+](CCCS(=O)(=O)[O-])c2c1	PRMT1 inh 58.0 | PRMT1 inh conf 59.0
CC(=O)NC(C)(c1ccccc1)c1nc(-c2csc3ccccc23)cs1 (centres undefined)	none (no result: A3G deaminase, A3A deaminase, core dimer inh, NS3 helicase inh)
CCOC(=O)c1cc(-c2ccc(F)cc2)n(CC(=O)NCc2cccnc2)c1C	PRMT1 inh 27.6 | PRMT1 inh conf inactive
Cc1ccnc(N=O)c1	PRMT1 inh 45 (no result: core dimer inh, NS3 helicase inh) | PRMT1 inh conf 55
Cc1cc(-c2nnc(SCC(=O)Nc3ccc(Br)cc3F)n2N)n[nH]1	none
CCOc1ccccc1-c1noc(CCC(=O)NC2CCCCC2)n1	none
Clc1ccc(C2=CSC3=NCCN23)c(Cl)c1	none (no result: NS3 helicase inh)
Cc1cc(-c2n[nH]c(=S)n2N=Cc2c3ccccc3cc3ccccc23)n[nH]1	PRMT1 inh 42.3 (no result: A3G deaminase, A3A deaminase, ABHD5-PLIN5 inh, core dimer inh, NS3 helicase inh) | PRMT1 inh conf inactive
COCCNC(=O)C1(C)CCN(C(=O)c2ccc(SC(F)(F)F)cc2)C1 (centres undefined)	none (no result: A3G deaminase, A3A deaminase, core dimer inh, NS3 helicase inh)
O=C(O)CCS(=O)(=O)c1cccc2cccnc12	none
O=C(O)c1cccnc1SCc1ccc([N+](=O)[O-])cc1	none
CC(=O)Nc1sc2c(c1C#N)CCC2	none
CC(C)C[C@H]1CNC(=S)N1CC1CCCN1C[C@H](CC(C)C)N1C[C@H](Cc2ccccc2)N(CC2CCCCCC2)C1=S (some centres undefined)	PRMT1 inh 31.2 (no result: A3G deaminase, A3A deaminase, core dimer inh, NS3 helicase inh) | PRMT1 inh conf inactive
CCC(C)C(CO)NCCCn1ccc(NC(=O)OCc2ccccc2)nc1=O (centres undefined)	none (no result: A3G deaminase, A3A deaminase, core dimer inh, NS3 helicase inh)
CCOC(=O)[C@@]12CCCC=C1N(CCc1ccc(Cl)cc1)C(=O)[C@H]2CC(=O)N1CCOCC1	none (no result: A3G deaminase, A3A deaminase, ABHD5-PLIN5 inh, core dimer inh, NS3 helicase inh)
COC(=O)[C@@]1(C)[C@H]2C(=O)N(C)C(=O)[C@H]2[C@H]2CN=C(SCC(=O)c3ccccc3)N21	PRMT1 inh 76.4 (no result: core dimer inh, NS3 helicase inh) | PRMT1 inh conf 80.3
Oc1cc2c(cc1O)[C@H]1c3ccc(O)c(O)c3OC[C@@]1(O)C2	A3G deaminase 58.5, PRMT1 inh 43.0 (no result: core dimer inh, NS3 helicase inh) | PRMT1 inh conf 38.2
N#Cc1c2c(c(=S)n(-c3ccccc3)c1N)CCCC2	PRMT1 inh 26 | PRMT1 inh conf inactive
O=C(CCSC1=NCCCN1)c1ccc(F)cc1	PRMT1 inh 31 (no result: A3G deaminase, A3A deaminase, core dimer inh, NS3 helicase inh) | PRMT1 inh conf 47
Cc1ccc(-n2c(SCC(=O)Nc3ccc(S(=O)(=O)Nc4nccs4)cc3)nnc2-c2cccs2)cc1	none (no result: A3G deaminase, A3A deaminase, ABHD5-PLIN5 inh, core dimer inh, NS3 helicase inh)
Cc1ccc2cc3c(N)c(C(=O)Nc4c(C)[nH]c(=O)[nH]c4=O)sc3nc2c1	PRMT1 inh 31 | PRMT1 inh conf inactive
O=C1C2C3C=CC(CC3)C2C(=O)N1c1ccc(F)cc1 (centres undefined)	none
Clc1nssc1=Nc1ccccc1	none (no result: A3G deaminase, A3A deaminase, PRMT1 inh, core dimer inh)
CCOc1ccc(C(=O)Nc2ccccc2N2CCN(C(=O)c3ccccc3)CC2)cc1[N+](=O)[O-]	none
O=C(CCSc1ccccn1)c1ccccc1	PRMT1 inh 52 | PRMT1 inh conf 24
Cc1ccc(NC(=S)NNc2ccc([N+](=O)[O-])cc2S(=O)(=O)Nc2ccccc2C(=O)O)cc1C	PRMT1 inh 26.8 (no result: A3G deaminase, A3A deaminase) | PRMT1 inh conf 39.5
CC(=O)OCCn1c2nc(=O)[nH]c(=O)c-2nc2cc(C)c(C)cc21	PRMT1 inh 158.7 (no result: core dimer inh) | PRMT1 inh conf 150.0
COC(=O)c1ccccc1SC1CC(=O)N(c2ccccc2)C1=O (centres undefined)	PRMT1 inh 38 | PRMT1 inh conf inactive
Cc1ccc(/C=N/n2c(-c3cccs3)n[nH]c2=S)cc1	PRMT1 inh 25.1 | PRMT1 inh conf inactive
CCOC(=O)c1ccc(N2C(=O)c3n[nH]c(-c4ccco4)c3C2c2cccc([N+](=O)[O-])c2)cc1 (centres undefined)	PRMT1 inh 60 | PRMT1 inh conf inactive
O=C(NCCOc1ccccc1F)c1ccc2c(=O)n3c(nc2c1)CCC3	none (no result: core dimer inh, NS3 helicase inh)
Nc1o[nH]c(=O)c1C1CCCCC1	none (no result: A3G deaminase, A3A deaminase, core dimer inh, NS3 helicase inh)
O=C(Nc1nc(-c2ccccn2)cs1)c1cc2ccccc2o1	none
COc1ccc(C(=O)Nc2ccc(Cl)c(S(=O)(=O)Nc3ccccc3OC)c2)cc1	none
O=C(O)c1cc(-c2cccs2)nn1-c1cccc(Cl)c1	none
O=C(COC(=O)c1cc[n+]([O-])cc1)Nc1ccc(SC(F)F)cc1	PRMT1 inh 28.2 | PRMT1 inh conf inactive
NCCSSCCN	PRMT1 inh 80.0 (no result: NS3 helicase inh) | PRMT1 inh conf 31.1
COC(=O)Cc1ccc2sc(-c3ccccc3)nc2c1	none
CC(C)C1NC2(C(=O)c3ccccc3C2=O)C2C(=O)N(c3ccc(F)cc3)C(=O)C12 (centres undefined)	PRMT1 inh 33.0 | PRMT1 inh conf 44.3
CC(=O)CCC(=O)OCC(=O)Nc1ccc(SC(F)F)cc1	PRMT1 inh 27.4 | PRMT1 inh conf 24.2
O=c1nc2n(CCO)c3ccccc3cc-2c(=O)[nH]1	none (no result: A3G deaminase, A3A deaminase, core dimer inh, NS3 helicase inh)
CC(C(=O)NCC(=O)Nc1ccc(F)c(F)c1F)N1CCN(c2ccc(O)cc2)CC1 (centres undefined)	PRMT1 inh 28.1 (no result: core dimer inh, NS3 helicase inh) | PRMT1 inh conf inactive
CCOC(=O)c1c(N2C(=O)CC(Sc3ccccc3C(=O)O)C2=O)sc2c1CCCC2 (centres undefined)	PRMT1 inh 53 | PRMT1 inh conf 52
COC(=O)c1ccc(CSc2nc3ccccc3s2)o1	none
CCOc1ccc(C=Nn2c(-c3cccc(OC(C)C)c3)n[nH]c2=S)cc1	PRMT1 inh 29.0 (no result: A3G deaminase, A3A deaminase, ABHD5-PLIN5 inh, core dimer inh, NS3 helicase inh) | PRMT1 inh conf inactive
Oc1ccc(N2CCN(CC(O)c3ccccc3)CC2)cc1 (centres undefined)	PRMT1 inh 28 | PRMT1 inh conf inactive
COC(=O)c1ccc(C)c(NC(=O)CSc2sc3c(O)cc(=O)[nH]c3c2C#N)c1	PRMT1 inh 48.6 | PRMT1 inh conf inactive
Cc1cc(=O)oc2c(C)c(OC(C)C(=O)NC(Cc3c[nH]c4ccc(O)cc34)C(=O)O)ccc12 (centres undefined)	none

Compound activity (PubChem)
